Measurements taken from article PMC6828556 (Biochemical pharmacology, 2017).
One block for each compound: values may come before it.

Legend:
[1] = target: human 11β-HSD1 (Homo sapiens, UniProt P28845); type: biochemical; conditions: for activity against 11β-HSD1 (in words): HEK-293 lysates, recombinant human enzyme; for inhibition at 20 µM: read-out: inhibition of 11β-HSD1 enzyme activity
How it was run: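 Lysates of HEK-293 cells stably co-expressing human 11β-HSD1 and H6PDH (HHH7 clone) were incubated 10 min at 37°C with 200 nM radiolabeled cortisone, 500 μM NADPH and test compound or DMSO vehicle (max 0.1%). Reactions were stopped with excess unlabeled cortisone/cortisol, giving about 20–25% conversion. Steroids were separated by TLC (chloroform:methanol 9:1) and counted by scintillation. Activity was normalized to vehicle; mean ± SD, ≥3 independent experiments. IC50 was skipped when residual activity at 20 μM exceeded 40%.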

[2] = target: T1, 11β-HSD2 (Homo sapiens, UniProt P80365); test: 11β-HSD2 activity in lysates of HEK-293 cells stably expressing human 11β-HSD2; type: biochemical; conditions: for inhibition at 20 µM: read-out: inhibition of 11β-HSD2 enzyme activity; for residual 11β-HSD2 activity: 20 μM test substance; for IC25 for 11β-HSD2: as determined in HEK-293 cell lysates
T1 sequence (P80365 1-405): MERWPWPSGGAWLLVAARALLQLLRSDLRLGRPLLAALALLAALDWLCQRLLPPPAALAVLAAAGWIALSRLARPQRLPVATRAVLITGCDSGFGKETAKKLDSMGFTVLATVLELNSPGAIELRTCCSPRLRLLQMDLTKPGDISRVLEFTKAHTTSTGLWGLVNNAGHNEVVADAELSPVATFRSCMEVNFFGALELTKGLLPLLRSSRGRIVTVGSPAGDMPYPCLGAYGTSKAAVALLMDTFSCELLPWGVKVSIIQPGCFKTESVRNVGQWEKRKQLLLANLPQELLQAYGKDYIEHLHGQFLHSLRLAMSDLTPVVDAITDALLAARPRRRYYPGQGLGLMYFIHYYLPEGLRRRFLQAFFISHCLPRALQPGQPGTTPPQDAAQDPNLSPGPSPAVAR
How it was run: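 Reactions were stopped with excess unlabeled cortisone/cortisol, giving about 20–25% conversion. Products were separated by TLC (chloroform:methanol 9:1) and counted by scintillation. Activity was normalized to vehicle; mean ± SD, ≥3 independent experiments.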

[3] = tested on: 11β-HSD1; conditions: cited from earlier work
[4] = tested on: 11β-HSD2; conditions: cited from earlier work
[5] = target: T2, human 17β-HSD1 (Homo sapiens, UniProt P14061); test: 17β-HSD1 activity in lysates of transiently transfected HEK-293 cells; type: biochemical; conditions: HEK-293 lysates, 200 nM estrone; data not shown
T2 sequence (P14061 1-328): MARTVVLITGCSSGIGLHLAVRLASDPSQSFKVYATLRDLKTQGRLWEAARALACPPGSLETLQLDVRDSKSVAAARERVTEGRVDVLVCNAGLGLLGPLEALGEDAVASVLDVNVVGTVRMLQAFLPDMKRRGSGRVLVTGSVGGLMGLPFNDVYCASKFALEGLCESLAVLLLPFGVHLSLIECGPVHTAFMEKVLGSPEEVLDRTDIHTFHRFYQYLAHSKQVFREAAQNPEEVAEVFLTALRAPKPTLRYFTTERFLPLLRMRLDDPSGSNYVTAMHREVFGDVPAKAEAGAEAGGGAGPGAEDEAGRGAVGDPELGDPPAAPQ
How it was run: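 Lysates of HEK-293 cells transiently expressing human 17β-HSD1 were incubated for 10 min at 37°C with 200 nM estrone (containing 50 nCi [2,4,6,7-3H]-estrone), 500 μM NADPH and test compound or DMSO vehicle. Steroids were separated by TLC, and substrate conversion was measured by scintillation counting. Activity was normalized to the vehicle control. Data are mean ± SD from at least three independent experiments.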

[6] = target: T3, human 17β-HSD2 (Homo sapiens, UniProt P37059); test: 17β-HSD2 activity in lysates of transiently transfected HEK-293 cells; type: biochemical; conditions: HEK-293 lysates, 200 nM estradiol; data not shown
T3 sequence (P37059 1-387): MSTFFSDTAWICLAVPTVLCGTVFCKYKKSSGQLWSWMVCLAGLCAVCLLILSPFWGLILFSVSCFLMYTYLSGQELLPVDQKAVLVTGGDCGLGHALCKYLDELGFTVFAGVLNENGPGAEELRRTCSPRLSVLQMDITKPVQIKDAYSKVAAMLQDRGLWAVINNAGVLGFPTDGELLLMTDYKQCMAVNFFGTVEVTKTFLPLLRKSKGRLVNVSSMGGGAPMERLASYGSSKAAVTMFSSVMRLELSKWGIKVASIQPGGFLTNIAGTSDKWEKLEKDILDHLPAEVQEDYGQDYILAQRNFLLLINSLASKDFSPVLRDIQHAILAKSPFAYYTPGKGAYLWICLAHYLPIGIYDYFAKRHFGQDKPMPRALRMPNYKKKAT
How it was run: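 Lysates of HEK-293 cells transiently expressing human 17β-HSD2 were incubated for 10 min at 37°C with 200 nM estradiol (containing 50 nCi [2,4,6,7-3H]-estradiol), 500 μM NAD+ and test compound or DMSO vehicle. Steroids were separated by TLC, with conversion quantified by scintillation counting. Results were normalized to the vehicle control. Data are mean ± SD from at least three independent experiments.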

[7] = target: T1, 11β-HSD2; test: 11β-HSD2 activity in intact SW-620 cells; type: cell-based
How it was run: (§1)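 Cells were grown in DMEM with 10% FBS (SW-620 passages 11–15, MCF-7 passages 19–27) and seeded at 100 000 (SW-620) or 50 000 (MCF-7) per well. After 24 h, medium was replaced by steroid- and serum-free DMEM with vehicle or inhibitor plus radiolabeled cortisol (10 nCi; 50 nM final). Incubation was at 37°C for 4 h (SW-620) or 5 h (MCF-7). Conversion was read by TLC and scintillation counting.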

[8] = predominately to albumin; cited from earlier work
[9] = target: T1, 11β-HSD2; type: biochemical; conditions: preincubation 0, 5, 20 min at 4°C or 10 min followed by dilution
How it was run: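 Lysates of HEK-293 cells expressing human 11β-HSD2 were preincubated with test compound for 0, 5 or 20 min at 4°C before activity measurement. Alternatively, lysates were preincubated 10 min with compound, then diluted 1:2 or 1:4 before measuring 11β-HSD2 activity (radiolabeled cortisol, NAD+, TLC/scintillation). Data were normalized to DMSO control; mean ± SD, ≥3 independent experiments.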

[10] = target: T1, 11β-HSD2; test: 11β-HSD2 activity in intact MCF-7 cells; type: cell-based
How it was run: as §1

[11] = cited from earlier work
[12] = first trimester exposure, 229 women, 50-800 mg daily, prospective cohort; cited from earlier work

Chain of human 11β-HSD1 (P28845 whole entry): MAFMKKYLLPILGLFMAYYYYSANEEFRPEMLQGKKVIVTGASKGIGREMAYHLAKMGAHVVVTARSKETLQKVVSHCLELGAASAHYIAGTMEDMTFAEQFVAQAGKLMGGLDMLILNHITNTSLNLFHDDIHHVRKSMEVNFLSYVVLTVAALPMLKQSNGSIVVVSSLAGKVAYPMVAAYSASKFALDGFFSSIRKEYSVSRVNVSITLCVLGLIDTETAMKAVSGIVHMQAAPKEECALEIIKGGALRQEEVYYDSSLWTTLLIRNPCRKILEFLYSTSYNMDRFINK

activity against 11β-HSD1 (in words) [1]: inactive
activity against 11β-HSD2 (in words) ([2]; HEK-293 lysates, recombinant human enzyme): inactive
SMILES: CCCSc1ccc2nc(NC(=O)OC)[nH]c2c1 [Albendazole]

SMILES: CC(=O)N1CCN(c2ccc(OCC3COC(Cn4ccnc4)(c4ccc(Cl)cc4Cl)O3)cc2)CC1 (centres unmarked) [Ketoconazole]
inhibitory effect toward 11β-HSD1 (in words) [3]: weak inhibitory effects
inhibitory effect toward 11β-HSD2 (in words) [4]: weak inhibitory effects

IC50 [7]: 820 ± 180 nM
irreversible 11β-HSD2 inhibition [9]: excluded
IC50 [10]: 680 ± 200 nM
IC50 [2]: 223 ± 31 nM
inhibition of human 11β-HSD2 (in words) ([2]; 5 μM, HEK-293 lysates, 200 nM cortisol): complete inhibition
SMILES: CC(O)C(C)n1ncn(-c2ccc(N3CCN(c4ccc(OCC5COC(Cn6cncn6)(c6ccc(Cl)cc6Cl)O5)cc4)CC3)cc2)c1=O (centres unmarked) [OHI, hydroxyitraconazole]
inhibition of 17β-HSD1 activity [5]: None of the compounds inhibited 17β-HSD1 or 17β-HSD2 activity
inhibition of 17β-HSD2 activity [6]: None of the compounds inhibited 17β-HSD1 or 17β-HSD2 activity
plasma protein binding [8]: 99.6%

inhibition at 20 µM [1]: < 40%
inhibition at 20 µM [2]: < 40%
SMILES: CCN(CC)Cc1cc(Nc2ccnc3cc(Cl)ccc23)ccc1O [amodiaquine]

inhibition at 20 µM [1]: ≥ 50%
residual 11β-HSD2 activity ([2]; HEK-293 lysates): 44%
SMILES: Clc1ccc(CCC(Cn2ccnc2)Sc2c(Cl)cccc2Cl)cc1 (centres unmarked) [butoconazole]

inhibition at 20 µM [1]: < 40%
inhibition at 20 µM [2]: < 40%
SMILES: CCN(CC)CCCC(C)Nc1ccnc2cc(Cl)ccc12 (centres unmarked) [chloroquine]

inhibition at 20 µM [1]: < 40%
inhibition at 20 µM [2]: < 40%
SMILES: CCC[C@@H]1C[C@@H](C(=O)N[C@@H]([C@H]2O[C@H](SC)[C@H](O)[C@@H](O)[C@H]2O)[C@H](C)Cl)N(C)C1 [clindamycin]

inhibition at 20 µM [1]: < 40%
inhibition at 20 µM [2]: < 40%
SMILES: Cc1onc(-c2ccccc2Cl)c1C(=O)N[C@@H]1C(=O)N2[C@@H]1SC(C)(C)[C@@H]2C(=O)O [cloxacillin]

inhibition at 20 µM [1]: < 40%
inhibition at 20 µM [2]: < 40%
SMILES: Cc1onc(-c2c(F)cccc2Cl)c1C(=O)N[C@@H]1C(=O)N2[C@@H]1SC(C)(C)[C@@H]2C(=O)O [flucloxacillin]

inhibition at 20 µM [1]: < 40%
inhibition at 20 µM [2]: < 40%
SMILES: CC(=O)O[C@H]1C[C@@]2(C)[C@@H](C[C@@H](O)[C@H]3[C@@]4(C)CC[C@@H](O)[C@@H](C)[C@@H]4CC[C@@]32C)/C1=C(\CCC=C(C)C)C(=O)O [fusidic acid]

IC50 [7]: 1070 ± 290 nM
irreversible 11β-HSD2 inhibition [9]: excluded
IC50 [10]: 1190 ± 240 nM
activity against 11β-HSD1 (in words) [1]: inactivity towards 11β-HSD1
IC50 [2]: 139 ± 14 nM
IC25 for 11β-HSD2 [2]: 78 nM
SMILES: CCC(C)n1ncn(-c2ccc(N3CCN(c4ccc(OCC5COC(Cn6cncn6)(c6ccc(Cl)cc6Cl)O5)cc4)CC3)cc2)c1=O (centres unmarked) [itraconazole]
inhibition of 17β-HSD1 activity [5]: None of the compounds inhibited 17β-HSD1 or 17β-HSD2 activity
inhibition of 17β-HSD2 activity [6]: None of the compounds inhibited 17β-HSD1 or 17β-HSD2 activity
concentration in fat tissue relative to plasma ([11]; fat tissue): approximately 17 fold
duration of treatment needed to reach plasma steady-state levels ([11]; human plasma): 15 days
concentration in lung, liver, muscle and kidney relative to plasma ([11]; lung, liver, muscle and kidney): 2-3 fold
rate of malformations compared to the control [12]: no difference

inhibition at 20 µM [1]: < 40%
inhibition at 20 µM [2]: < 40%
SMILES: CCC[C@@H]1C[C@@H](C(=O)N[C@@H]([C@H]2O[C@H](SC)[C@H](O)[C@@H](O)[C@H]2O)[C@@H](C)O)N(C)C1 [lincomycin]

inhibition at 20 µM [1]: < 40%
inhibition at 20 µM [2]: < 40%
SMILES: CCOc1ccc2ccccc2c1C(=O)N[C@@H]1C(=O)N2[C@@H]1SC(C)(C)[C@@H]2C(=O)O [nafcillin]

inhibition at 20 µM [1]: < 40%
inhibition at 20 µM [2]: < 40%
SMILES: N=C(N)c1ccc(OCCCCCOc2ccc(C(=N)N)cc2)cc1 [pentamidine]

residual 11β-HSD2 activity ([7]; SW-620 cells, 5 μM): approximately 60%
irreversible 11β-HSD2 inhibition [9]: excluded
residual 11β-HSD2 activity ([10]; MCF-7 cells, 5 μM): ~40%
activity against 11β-HSD1 (in words) [1]: inactivity towards 11β-HSD1
IC50 [2]: 460 ± 98 nM
IC25 for 11β-HSD2 [2]: 237 nM
SMILES: CC[C@@H]([C@H](C)O)n1ncn(-c2ccc(N3CCN(c4ccc(OC[C@@H]5CO[C@@](Cn6cncn6)(c6ccc(F)cc6F)C5)cc4)CC3)cc2)c1=O [posaconazole]
inhibition of 17β-HSD1 activity [5]: None of the compounds inhibited 17β-HSD1 or 17β-HSD2 activity
inhibition of 17β-HSD2 activity [6]: None of the compounds inhibited 17β-HSD1 or 17β-HSD2 activity
plasma protein binding [8]: ≥ 98%
concentration in pulmonary alveolar cells compared with plasma ([11]; pulmonary alveolar cells): 31-42 fold

inhibition at 20 µM [1]: < 40%
inhibition at 20 µM [2]: < 40%
SMILES: CCCN(CCC)S(=O)(=O)c1ccc(C(=O)O)cc1 [probenecid]

inhibition at 20 µM [1]: ≥ 50%
residual 11β-HSD2 activity ([2]; HEK-293 lysates): 61%
SMILES: Clc1ccc(C(Cn2ccnc2)OCc2csc3c(Cl)cccc23)c(Cl)c1 (centres unmarked) [sertaconazole]

inhibition at 20 µM [1]: ≥ 50%
residual 11β-HSD2 activity ([2]; HEK-293 lysates): 50%
SMILES: Clc1ccc(C(Cn2ccnc2)OCc2ccsc2Cl)c(Cl)c1 (centres unmarked) [tioconazole]

SMILES: CC(C)(C)C(=O)C(Oc1ccc(Cl)cc1)n1cncn1 (centres unmarked) [triadimefon]
IC50 ([3]; read-out: IC50 as competitive inhibitor of 11β-HSD1): 15000 nM
Km ([3]; read-out: Km as substrate of 11β-HSD1): 3.5 µM
